Source: PubChem BioAssay (several laboratories)
This is a sample that favours compounds with a hit; in the whole collection about 4.1% have one here.
Cl transport mod = modulators of human KCC2 chloride dependent transport | Q9H2X9 | KCC2 cells, thallium flux FluoZin-2 fluorescence | B-score of Tl+ flux slope (higher = more flux/activation; lower = inhibition) at 10 µM | 2.2% of 190,000 active | AID 1456;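 active means thallium flux slope and its plate-corrected score both differing from the plate sample mean at a set confidence after two filtering rounds, in either direction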;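 further: slope of fluorescence scaled to starting intensity during 10 to 20 s after thallium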
KCNK3 block = human KCNK3 channel inhibition, primary screen. 0.84% of 340,000 active. O14649. B-score at 10 µM. CHO-KCNK3 thallium flux, FluxOR fluorescence; hits give low values. AID 602410;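 active means B-score under library mean minus 4 SD, starting fluorescence ratio at most library mean plus 5 SD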;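 further: more negative B-score means stronger inhibition of thallium flux through KCNK3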
hERG rescue = shields human hERG channel from block by proarrhythmic agents; Q12809; activation (rescue from dofetilide block), less the hit threshold, % at 10 µM; 0.51% of 310,000 active; CHO-hERG, FluxOR thallium flux, dofetilide IC70 present;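 active means activation above the mean of controls blocked by dofetilide plus 5 SD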;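 further: thallium influx through hERG after potassium depolarization seen as dye fluorescence rise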
Target sequence (Q12809 whole entry, looked up): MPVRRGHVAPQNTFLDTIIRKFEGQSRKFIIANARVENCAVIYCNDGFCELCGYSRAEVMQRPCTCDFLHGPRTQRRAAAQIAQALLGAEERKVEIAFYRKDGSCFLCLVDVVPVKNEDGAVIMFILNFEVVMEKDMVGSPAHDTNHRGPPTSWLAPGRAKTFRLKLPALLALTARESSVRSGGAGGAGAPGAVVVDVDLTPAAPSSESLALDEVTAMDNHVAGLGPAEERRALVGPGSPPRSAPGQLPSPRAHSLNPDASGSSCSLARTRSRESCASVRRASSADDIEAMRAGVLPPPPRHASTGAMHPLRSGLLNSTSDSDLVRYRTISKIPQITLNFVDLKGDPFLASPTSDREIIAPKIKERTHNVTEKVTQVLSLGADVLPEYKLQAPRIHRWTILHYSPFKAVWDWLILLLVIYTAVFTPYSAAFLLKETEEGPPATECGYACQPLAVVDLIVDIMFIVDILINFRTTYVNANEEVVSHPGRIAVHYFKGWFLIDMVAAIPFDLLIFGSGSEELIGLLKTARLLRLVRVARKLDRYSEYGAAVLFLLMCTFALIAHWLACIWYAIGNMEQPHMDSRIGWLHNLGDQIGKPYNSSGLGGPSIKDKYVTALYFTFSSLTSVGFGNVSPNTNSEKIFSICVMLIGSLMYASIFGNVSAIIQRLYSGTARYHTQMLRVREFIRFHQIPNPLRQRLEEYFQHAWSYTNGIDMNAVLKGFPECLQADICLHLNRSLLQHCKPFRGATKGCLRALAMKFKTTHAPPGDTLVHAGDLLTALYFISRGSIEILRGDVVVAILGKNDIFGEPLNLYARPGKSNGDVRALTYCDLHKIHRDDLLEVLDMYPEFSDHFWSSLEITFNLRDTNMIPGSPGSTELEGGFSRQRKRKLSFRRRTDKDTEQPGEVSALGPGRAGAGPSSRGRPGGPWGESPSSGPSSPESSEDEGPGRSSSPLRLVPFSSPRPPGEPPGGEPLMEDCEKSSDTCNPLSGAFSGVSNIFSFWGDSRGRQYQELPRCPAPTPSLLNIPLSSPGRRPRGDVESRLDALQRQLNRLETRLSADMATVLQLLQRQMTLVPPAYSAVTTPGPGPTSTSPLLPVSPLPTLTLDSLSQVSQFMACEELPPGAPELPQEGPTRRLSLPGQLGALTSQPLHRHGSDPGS
KCNQ1 inh = inhibitors of human KCNQ1 potassium channel; CHO-K1 KCNQ1, FluxOR thallium flux fluorescence; hits give high values; 1.3% of 310,000 active; B-score at 10 µM; P51787; AID 2642;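 active means compounds whose thallium flux B-score, printed positive for inhibition, exceeds three library SD while starting fluorescence stays within three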;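 further: channel opened by potassium depolarization with thallium stimulus after 20 min compound exposure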
KCNQ1 pot = potentiates or activates the human KCNQ1 potassium channel | CHO-K1 KCNQ1, thallium flux FluxOR fluorescence; hits give high values | P51787 | B-score at 10 µM | 0.35% of 310,000 active | AID 2648;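 active means fluorescence ratio B-score, a plate-corrected score, at least three library SD, with initial intensity B-score within 5 SD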
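Test system: CHO-K1 cells stably expressing KCNQ1 / Medium: assay buffer / Also added: depolarizing K+/Tl+ stimulus, K2SO4 and Tl2SO4 each 12.5 mM in 5x stock / Incubation: 90 min dye loading and 20 min compound exposure, both at room temperature / Signal: thallium influx via FluxOR fluorescence, kinetic imaging / Evaluation: B score of baseline-normalized fluorescence ratio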
KCNK9 block = inhibitors of human KCNK9 two-pore domain potassium channel; HEK293 KCNK9, FluxOR thallium flux fluorescence; hits give low values; B-score at 10 µM; 1.2% of 310,000 active; AID 488922;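 active means ratio B-score over 3 SD below the library mean, with starting fluorescence within 5 SD of its mean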;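 further: negative B-score means less thallium flux so channel inhibition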
KCNK9 inh conf = confirmation of human KCNK9 potassium channel inhibitors | shares compounds with KCNK9 block | HEK293 KCNK9 cells, FluxOR thallium flux fluorescence | inhibition, % at 10 µM | 43% of 4,900 active | AID 492992;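 active means thallium signal inhibited by more than 5 SD of the compound-free buffer control wells, on both duplicate plates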;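 further: 0% = assay buffer control wells without compound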
Kir21 sel = selectivity of KCNK9 modulators against mouse Kir2.1. 4% of 4,900 active. shares compounds with KCNK9 block. inhibition, % at 10 µM. Kir2.1 cells, FluxOR thallium flux fluorescence;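 active means thallium signal drop more than 5 SD beyond the mean of the no-compound control wells, seen in both duplicate plates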;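 further: signal is fluorescence rise after thallium addition divided by baseline fluorescence; plate controls were assay buffer only for no effect and full block by chlorpromazine control for full effect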
HEK293 Tl ctr = non-induced cell nonspecific activity of KCNK9 modulators. 40% of 4,900 active. shares compounds with KCNK9 block. inhibition, % at 10 µM. non-induced KCNK9-HEK293, FluxOR thallium flux;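 active means thallium signal drop beyond 5 SD of the untreated control mean, on both duplicate plates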;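 further: plate controls were buffer only IC0 wells for no effect and SID17386958 at its maximal inhibitory level for full effect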
* marks the source's active call; other numbers are inactive results; i = inactive; · = no result given.

SMILES	Cl transport mod	KCNK3 block	hERG rescue	KCNQ1 inh	KCNQ1 pot	KCNK9 block	KCNK9 inh conf	Kir21 sel	HEK293 Tl ctr
CC(C)(Oc1ccc(Cl)cc1)C(=O)NCC(c1ccco1)N1CCCCC1 (stereo not drawn)	·	i	-11	i	i	i	·	·	·
Cc1ccc(-c2csc(NC(=O)CSC3=NCCS3)n2)cc1	-2.6	i	-17	i	i	i	i	i	i
O=C1OCc2ccc(NS(=O)(=O)c3ccc(C(F)(F)F)cc3)cc21	-0.38	i	-2	i	i	i	·	·	·
CC(C)(C)OC(=O)NCCCCCO	·	i	·	·	·	·	·	·	·
CCCCOC(=O)c1ccc(NC(=O)c2ccccc2OC)cc1	0.42	i	-9	i	i	-9.2*	74%*	i	32%*
COc1ccc(C2CC(c3cccs3)=Nc3ccccc3S2)cc1 (stereo not drawn)	-1.6	i	-2	i	i	-12*	52%*	i	36%*
Nc1ccc2c(c1)N1CCN=C1S2	·	i	-6	i	i	i	·	·	·
Cc1ccc(SCC2(O)CCN(S(=O)(=O)c3ccc(Cl)cc3)CC2)cc1	·	i	-10	i	80*	i	i	i	i
Cc1ccc2c(c1)c(/C=C/c1cc[n+](C)cc1)c(C)n2C	·	i	-42	i	i	i	·	·	·
COc1ccc(C(C)=O)cc1COc1ccc(Cl)cc1Cl	0.14	i	0	i	i	-14*	50%*	i	37%*
Cc1cc(-c2ccccc2)nc(N/N=C/c2ccc(O)cc2O)n1	·	i	-17	i	i	-15*	75%*	i	33%*
O=C(Cc1ccccc1)Nc1nc2ccccc2s1	-0.54	i	-6	i	i	i	·	·	·
COC(=O)c1cc2sc(Cl)cc2n1CC(=O)Nc1cccc(SC)c1	1.3	i	-4	i	i	-10*	48%*	i	32%*
CCCCC1(CO)C(=O)N(c2ccccc2)N(c2ccccc2)C1=O	-0.24	i	-5	i	i	i	·	·	·
O=C(/C=C/c1ccco1)NC(=S)Nc1cccc([N+](=O)[O-])c1	0.68	i	-6	i	i	i	·	·	·
Cc1c(Br)ccc(NC(=O)Cn2nc(-c3cccs3)ccc2=O)c1C	·	i	-13	i	i	i	·	·	·
O=C(Nc1cccc(S(=O)(=O)NC2=NCCCCC2)c1)c1ccc(Cl)cc1	·	i	·	·	·	·	·	·	·
COc1ccc(S(=O)(=O)N2c3ccccc3OCC2C)cc1 (stereo not drawn)	-0.16	i	-8	i	i	i	·	·	·
Cc1cccc(NC(=O)Nc2ccc(S(N)(=O)=O)cc2)c1	0.14	i	-10	i	i	i	·	·	·
C[C@@H]1CN([C@H](C)CO)C(=O)c2cccc(NS(=O)(=O)c3cccs3)c2O[C@H]1CN(C)Cc1ccccc1	·	i	·	·	·	·	·	·	·
OC(CSc1ccccc1Cl)CN1CCN(c2ccccc2F)CC1 (stereo not drawn)	·	i	-17	i	i	i	i	i	i
COCCNC(=O)c1ccccc1NC(=O)c1cccc([N+](=O)[O-])c1C	·	i	3	i	i	i	·	·	·
O=C(COC(=O)c1cc(=O)[nH]c(=O)[nH]1)Nc1cccc(Cl)c1	·	i	·	·	·	·	·	·	·
